# Ecoli WT expand = E. coli BW25113 growth inhibition, expanded screen. AID 710. OD600 absorbance. growth inhibition, % at 100 µM. actives 0.15% (n = 98,000);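 active means growth inhibition above about 50% at one test dose, limit read from the data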;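 further: growth measured after 20 h incubation at 37 °C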
# tolC growth inh = E. coli tolC mutant growth inhibition; E. coli BW25113 tolC mutant growth, OD615; growth inhibition, % at 10 µM (by protocol); actives 2.2% (n = 65,000); AID 573;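 active means growth inhibition at or above a cutoff equal to the mean over every tested compound plus 3 SD, cut at about 60% in these data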;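 further: growth measured after 20 h incubation at 37 °C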
#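 Test system: tolC-deleted E. coli BW25113; medium: LB with kanamycin 50 µg/mL; compound: single-point testing at 10 µM; incubation: 20 h compound exposure of bacteria at 37 °C; signal: OD at 615 nm; evaluation: growth inhibition in percent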
# PostGolgi yeast = growth inhibition of a yeast mutant, post-Golgi transport screen; inhibition, % at 10 µM; actives 0.9% (n = 98,000); AID 739; post-Golgi transport phenotypic cell assay;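 further: yeast cells grown in 1536-well plates; yeast grown about 18 h at 30C before absorbance read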
# PostGolgi ctrl = inhibits growth of the yeast control strain; efflux-deficient yeast background strain, growth absorbance A615, 16 h; inhibition, % at 10 µM; actives 5% (n = 98,000); AID 738
# Cav3 T inh = human Cav3.2 channel inhibition, primary screen; Cav3.2-expressing cells, Fluo-4 calcium fluorescence FDSS; hits give low values; actives 4% (n = 100,000); B-score at 10 µM; AID 449739;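 active means single-dose well whose peak fluorescence ratio is a statistical outlier from its plate by either plate-standardised score or position-corrected B-score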
# Target sequence (O95180 whole entry, looked up): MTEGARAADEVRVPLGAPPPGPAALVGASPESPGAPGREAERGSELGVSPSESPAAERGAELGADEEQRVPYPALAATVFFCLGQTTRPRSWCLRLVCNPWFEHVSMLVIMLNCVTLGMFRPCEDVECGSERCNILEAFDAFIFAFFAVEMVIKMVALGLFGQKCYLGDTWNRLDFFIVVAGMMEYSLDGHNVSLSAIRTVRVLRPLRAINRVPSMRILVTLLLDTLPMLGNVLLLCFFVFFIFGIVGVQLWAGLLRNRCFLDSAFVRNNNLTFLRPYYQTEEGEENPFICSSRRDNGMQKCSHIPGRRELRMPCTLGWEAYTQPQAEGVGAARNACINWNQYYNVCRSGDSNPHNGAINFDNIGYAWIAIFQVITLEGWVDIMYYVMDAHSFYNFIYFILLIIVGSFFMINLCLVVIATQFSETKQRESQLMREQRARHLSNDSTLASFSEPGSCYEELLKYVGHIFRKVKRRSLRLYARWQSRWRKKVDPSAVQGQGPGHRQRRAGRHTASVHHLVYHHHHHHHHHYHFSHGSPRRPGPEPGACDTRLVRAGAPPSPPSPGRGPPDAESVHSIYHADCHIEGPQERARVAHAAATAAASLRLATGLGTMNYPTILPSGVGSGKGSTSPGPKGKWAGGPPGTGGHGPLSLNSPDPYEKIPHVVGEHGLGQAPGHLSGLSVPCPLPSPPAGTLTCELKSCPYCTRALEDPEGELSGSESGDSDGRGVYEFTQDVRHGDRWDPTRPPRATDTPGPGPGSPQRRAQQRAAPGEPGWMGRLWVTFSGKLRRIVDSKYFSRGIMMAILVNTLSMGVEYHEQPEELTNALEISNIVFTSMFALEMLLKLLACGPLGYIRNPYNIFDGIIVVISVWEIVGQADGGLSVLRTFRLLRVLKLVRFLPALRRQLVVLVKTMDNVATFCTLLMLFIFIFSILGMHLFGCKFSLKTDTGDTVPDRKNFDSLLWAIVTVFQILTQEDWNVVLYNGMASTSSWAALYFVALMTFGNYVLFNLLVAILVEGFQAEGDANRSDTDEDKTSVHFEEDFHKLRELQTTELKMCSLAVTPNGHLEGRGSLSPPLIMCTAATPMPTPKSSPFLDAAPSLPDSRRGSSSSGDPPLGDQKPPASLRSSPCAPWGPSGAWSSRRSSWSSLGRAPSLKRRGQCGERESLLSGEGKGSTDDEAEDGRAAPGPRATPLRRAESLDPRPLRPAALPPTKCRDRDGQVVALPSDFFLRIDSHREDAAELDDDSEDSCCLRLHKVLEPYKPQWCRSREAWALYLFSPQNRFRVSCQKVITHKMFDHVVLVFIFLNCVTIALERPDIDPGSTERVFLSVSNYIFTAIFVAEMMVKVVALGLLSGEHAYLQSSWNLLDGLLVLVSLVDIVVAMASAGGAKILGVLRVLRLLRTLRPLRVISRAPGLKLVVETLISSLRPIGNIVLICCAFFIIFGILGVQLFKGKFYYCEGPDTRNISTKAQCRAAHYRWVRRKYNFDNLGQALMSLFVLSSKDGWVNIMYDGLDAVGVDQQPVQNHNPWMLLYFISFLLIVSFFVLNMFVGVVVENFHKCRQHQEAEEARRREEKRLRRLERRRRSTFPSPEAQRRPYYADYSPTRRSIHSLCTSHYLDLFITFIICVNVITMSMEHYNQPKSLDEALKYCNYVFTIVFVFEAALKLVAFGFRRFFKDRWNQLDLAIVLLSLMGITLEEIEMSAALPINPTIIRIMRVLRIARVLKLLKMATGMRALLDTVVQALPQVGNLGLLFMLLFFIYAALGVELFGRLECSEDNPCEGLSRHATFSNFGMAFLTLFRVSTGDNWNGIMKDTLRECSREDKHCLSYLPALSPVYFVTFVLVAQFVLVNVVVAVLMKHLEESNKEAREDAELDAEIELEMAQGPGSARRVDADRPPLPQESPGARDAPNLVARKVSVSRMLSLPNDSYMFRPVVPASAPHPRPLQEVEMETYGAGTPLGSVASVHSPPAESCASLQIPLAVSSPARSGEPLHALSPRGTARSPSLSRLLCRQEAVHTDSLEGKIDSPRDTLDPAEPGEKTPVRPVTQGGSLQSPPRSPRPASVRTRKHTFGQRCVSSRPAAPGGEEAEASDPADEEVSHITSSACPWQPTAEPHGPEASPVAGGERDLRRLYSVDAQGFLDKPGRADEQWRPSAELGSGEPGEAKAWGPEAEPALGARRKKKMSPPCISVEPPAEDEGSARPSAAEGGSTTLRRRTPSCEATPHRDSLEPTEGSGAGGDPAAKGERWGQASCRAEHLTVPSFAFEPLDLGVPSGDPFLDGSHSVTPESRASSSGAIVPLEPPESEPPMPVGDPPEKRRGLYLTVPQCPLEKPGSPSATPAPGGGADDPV
# A number is an active result; i = inactive; nt = no result shown; ! = a repeat was not active. Most compounds without a hit are left out; they make up all but 8.4% or so of the library. Unless noted, no stated cut-off is given here; in the data, active means inhibition above about 30%; inactive means the rest.
SMILES,Ecoli WT expand,tolC growth inh,PostGolgi yeast,PostGolgi ctrl,Cav3 T inh
c1ccc(-c2cn3nc(-c4ccccc4)c(-c4ccccc4)nc3n2)cc1,i,nt,i,i,-5.3
COc1ccc(C(=O)N(Cc2ccco2)Cc2cccs2)c(O)c1,i,i,i,i,-4.8
O=C(COc1ccccc1)N1CCN(c2nnc(-c3ccccc3)c3ccccc23)CC1,i,i,i,i,i
COc1cc(Cl)c(C)cc1NC(=O)CSc1nnc(-c2ccccn2)n1Cc1ccco1,i,i,i,40,-7.3
C=CCNC(=O)c1ccc(C(=O)c2ccccc2)cc1,i,i,i,i,i
Clc1ccc(CSc2nccn2Cc2ccccc2)cc1,i,nt,i,i,-5
O=c1c2ccccc2nc(SCc2nnc(-c3ccccc3Br)o2)n1-c1ccccc1,i,i,i,39,i
O=C(OCc1nnc(-c2ccccc2)o1)c1cn(-c2ccccc2)nc1-c1ccccc1,i,i,i,i,i
O=C(c1noc2c1CCc1ccccc1-2)N1CCCc2ccccc21,i,99,i,i,i
CC(=O)N1N=C(c2ccc(C)cc2)OC1c1ccc(C)cc1 (stereo not drawn),i,nt,i,34,i
COc1ccc(-c2nnc(SCC(=O)Nc3cccc(Cl)c3)o2)cc1,i,i,i,i,i
Cc1cccc(NC(=O)CCN2C(=O)C3C4C=CC(C4)C3C2=O)c1 (stereo not drawn),i,nt,i,i,i
N#Cc1cn(CCCOc2ccccc2)c2ccccc12,nt,nt,nt,nt,i
COc1ccc(-c2noc(C)c2-c2ccc3ccccc3n2)c(O)c1,i,96,i,49,i
CCc1sc(N(C(=O)Cc2ccccc2)c2ccc(F)cc2)nc1-c1ccccc1,i,nt,i,i,-5.3
Cc1ccc(C(C(=O)NC2CCCC2)N(Cc2ccc3c(c2)OCO3)C(=O)Cc2cccs2)cc1 (stereo not drawn),nt,nt,nt,nt,i
COc1ccc(/C(O)=C/C(=O)C(=O)Nc2c(C)n(C)n(-c3ccccc3)c2=O)cc1,i,nt,i,i,i
CCC(=O)N1CCc2cc(S(=O)(=O)N3CCc4ccccc43)ccc21,i,i,i,i,i
O=C(Nc1ccc(N2CCN(C(=O)c3ccco3)CC2)c(Cl)c1)c1c(F)c(F)c(F)c(F)c1F,i,77,i,63,i
CCN1C(=O)c2cccc3c(S(=O)(=O)Nc4ncccc4C)ccc1c23,i,i,i,i,i
COc1cccc(=O)c2c(C)oc(C)c12,i,i,i,i,nt
CC1CN(CC(O)COc2ccc(C(C)C)cc2)CC(C)O1 (stereo not drawn),i,i,59,i,i
Cc1cc(Cl)ccc1NC(=S)NCc1cccs1,i,nt,i,i,i
CCOC(=O)CSCC(=O)Nc1c(C(=O)C2CC2)oc2ccccc12,nt,nt,nt,nt,-4.7
Cc1ccc(-n2c(O)c(/C=N/n3cnnc3)c3ccccc3c2=O)cc1,i,i,i,34!,i
SMILES,Ecoli WT expand,tolC growth inh,PostGolgi yeast,PostGolgi ctrl,Cav3 T inh
N#Cc1c(-c2ccccc2)ccn(Cc2ccc(Cl)cc2)c1=O,i,nt,i,i,i
O=C(NC12CC3CC(CC(C3)C1)C2)N1CCC(O)(c2ccc3c(c2)OCO3)CC1,i,i,i,i,i
Cc1ccc(S(=O)(=O)N2CCOCC2)cc1NC(=O)COC(=O)CCC(=O)c1cccs1,i,nt,i,i,i
CCCCCc1c(C)nc(Nc2ccccc2)[nH]c1=O,i,75,i,i,i
Cc1ccc(NC2=Nc3ccccc3N3C2=Nc2c(c(C)nn2-c2ccccc2)C3c2ccc(O)c(O)c2)cc1 (stereo not drawn),i,nt,i,i,nt
Cc1nc2nc[nH]n2c(=O)c1CCC(C)C,i,i,i,i,i
COc1ccc(Br)c2oc(SC)cc(=O)c12,nt,nt,nt,nt,i
COc1cccc(-c2cc(C(F)(F)F)nc(N3CCOCC3)n2)c1,i,67.6,i,i,i
CCOC(=O)N1CCC(N2C(=O)c3ccccc3C2Nc2ccccc2C)CC1 (stereo not drawn),i,i,i,i,i
O=C(CSc1nnc(-c2cc3ccccc3cc2O)n1Cc1ccco1)N1CCc2ccccc2C1,i,nt,i,80,-5.1
Oc1ccc(/C=N/Nc2cc(N3CCCC3)nc(N3CCCC3)n2)cc1,i,nt,i,30.8,i
O=C(NC1=NCCS1)C12CC3CC(C1)CC(C(=O)NC1=NCCS1)(C3)C2,i,i,i,i,i
COc1ccccc1CNC(=O)C1CCN(Cc2nc(-c3ccc(Cl)cc3)oc2C)CC1,nt,i,nt,nt,nt
Cc1nn(-c2ccccc2)c2c1C(c1ccc(O)c(O)c1)N1C(=N2)C(Nc2ccccc2)=Nc2ccccc21 (stereo not drawn),i,nt,i,51,i
C=CCNc1ncnc2c1[nH]c1ccc(Cl)cc12,73.0,nt,i,i,i
COc1ccc(NC(=O)CSc2nnc(-c3ccccc3)n2Cc2ccco2)cc1OC,i,nt,i,i,i
CC(C)c1ccc(OCc2ccc(C(=O)N3CCN(c4ccccn4)CC3)cc2)cc1,i,86,i,i,i
CCOC(=O)c1c(C)[nH]c(C(=O)Cn2c(=O)c3c(ncn3CC)n(Cc3ccccc3)c2=O)c1C,i,i,i,i,nt
Cc1sc2c(=O)n3c(nc2c1C(=O)NCCCN1CCOCC1)CCCCC3,i,i,i,i,i
COc1ccc(NC(=O)CSc2nnc(Cc3cccn3C)n2-c2ccc(F)cc2)cc1OC,i,i,i,i,i
O=C1CSC(=S)N1Cc1cccnc1,65,i,i,i,i
Cc1ccc(C)c(N(CC(=O)Nc2cc(Cl)ccc2Oc2ccccc2)S(C)(=O)=O)c1,i,nt,i,i,nt
CC(C)(CN=C1NS(=O)(=O)c2ccccc21)CNC(=O)CN1C(=O)c2ccccc2C1=O,i,i,i,i,i
Cc1c(C(=O)NCc2ccc3c(c2)OCO3)oc2ccc(S(=O)(=O)N3CCCCCC3)cc12,i,i,i,i,i
CCCN1C(=O)/C(=C2\SC(N3CCCCC3)=NC2=O)c2ccccc21,i,i,i,39.5,i
SMILES,Ecoli WT expand,tolC growth inh,PostGolgi yeast,PostGolgi ctrl,Cav3 T inh
CCCCCCCCCCn1c2c(c(=N)c3c1CCC3)CCC2,100,nt,i,97,-7
CCN(CC)S(=O)(=O)c1cccc(NC(=O)Nc2cccc(C(F)(F)F)c2)c1,i,nt,i,i,-5.8
O=C(C#Cc1cccc([N+](=O)[O-])c1)c1ccccc1,i,nt,91,64,i
O=c1cc2c(nn1Cc1ccc(Cl)cc1)-c1ccccc1CC2,i,nt,i,47.6,i
Cc1oc2c(c1C(=O)c1ccccc1)C(=O)C(=O)c1ccccc1-2,i,nt,i,43.1,i
O=C(c1ccco1)N(CCC(c1ccccc1)c1ccco1)Cc1ccco1 (stereo not drawn),i,nt,i,i,-12
Cc1cc(C)c(NC(=O)CSc2nc3c(c(=O)n2C)SC(C)C3)c(C)c1 (stereo not drawn),i,i,i,31,i
COc1ccc(CNC(=O)C(c2ccco2)N(Cc2ccccc2)C(=O)Cc2cccs2)cc1 (stereo not drawn),nt,nt,nt,nt,i
O=C(c1ccc(F)cc1)N1CCCCC(Sc2nnnn2-c2ccccc2)C1=O (stereo not drawn),i,nt,i,45,i
O=C(NCc1ccc2c(c1)OCO2)c1cccc(S(=O)(=O)N2CCOCC2)c1,i,i,i,i,i
CCn1c(C(=O)N2CCC(Cc3ccccc3)CC2)cc2sccc21,i,80,i,i,i
